Reference: paper PMC7161550 (British Journal of Pharmacology, 2020)
Several values for one entry are separate records, joined by “and”; a condition that tells them apart may be missing. Equal values may be shown once. Entries after “also recorded” stand apart in the source; their conditions may differ. Read-outs that look alike come from different tables or passages of the source.

Assays:
[1] = test system: brain fatty acid amides (AEA, PEA, OEA); assay: Fatty acid amides; assay type: in vivo; details: mouse brain, 8 hr
How it was run: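 Frozen brains were thawed at 4°C and weighed. Each sample was extracted with chloroform:MeOH (2:1) plus 0.1 M phosphate buffer, pH 5.6. Deuterated internal standards were spiked in: AEA‑d8, PEA‑d4 and OEA‑d2 for the fatty acid amides, and 2‑AG‑d8 for 2‑AG.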

[2] = biological target: T1, fatty acid amide hydrolase (Rattus norvegicus, UniProt P97612); assay: Gel‐based competitive ABPP in vitro, TAMRA‐FP probe, rat brain fractions; assay type: biochemical; details: 1 hr
T1 sequence (P97612 1-579): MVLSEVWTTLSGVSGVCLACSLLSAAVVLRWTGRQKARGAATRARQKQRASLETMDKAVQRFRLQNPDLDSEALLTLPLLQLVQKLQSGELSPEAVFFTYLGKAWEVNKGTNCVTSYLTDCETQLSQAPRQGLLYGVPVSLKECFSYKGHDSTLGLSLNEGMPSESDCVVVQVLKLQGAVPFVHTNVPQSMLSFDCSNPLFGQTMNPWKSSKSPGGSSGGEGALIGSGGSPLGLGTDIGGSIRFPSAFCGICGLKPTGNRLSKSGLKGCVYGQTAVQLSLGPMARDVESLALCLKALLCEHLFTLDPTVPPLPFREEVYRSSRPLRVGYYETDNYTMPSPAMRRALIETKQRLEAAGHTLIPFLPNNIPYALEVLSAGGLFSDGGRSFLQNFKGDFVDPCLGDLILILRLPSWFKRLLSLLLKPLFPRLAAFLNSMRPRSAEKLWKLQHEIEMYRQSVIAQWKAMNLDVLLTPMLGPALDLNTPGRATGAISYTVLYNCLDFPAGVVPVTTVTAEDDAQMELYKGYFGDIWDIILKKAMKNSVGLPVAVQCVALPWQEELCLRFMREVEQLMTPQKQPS
How it was run: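 Rat brain membrane and soluble protein extracts (200 μg) were incubated 1 hr at room temperature with test compound at 1 nM–100 μM, DMSO vehicle or PMSF 3 mM. Active serine hydrolases were then labelled with TAMRA‑FP probe (2 μM final) for 1 hr at room temperature. Bands were visualized by in-gel fluorescence.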

[3] = biological target: T2, rat brain fatty acid amide hydrolase (Rattus norvegicus, UniProt P97612); assay: FAAH progression curves, kinetic constants k obs and k inact/K I; assay type: biochemical; details: inhibition of rat brain FAAH, 37°C
T2 sequence (P97612 1-579): T1 sequence (P97612 1-579)

COS‐hFAAH cells = assay: Quantification of compounds in COS‐hFAAH supernatant, cell lysates and medium; assay type: in vitro ADME; details: 1, 3 and 24 hr
[4] = biological target: T3, human recombinant fatty acid amide hydrolase (FAAH) (Homo sapiens, UniProt O00519); assay: FAAH activity in intact COS‐hFAAH cells; assay type: cell-based
T3 sequence (O00519 1-579): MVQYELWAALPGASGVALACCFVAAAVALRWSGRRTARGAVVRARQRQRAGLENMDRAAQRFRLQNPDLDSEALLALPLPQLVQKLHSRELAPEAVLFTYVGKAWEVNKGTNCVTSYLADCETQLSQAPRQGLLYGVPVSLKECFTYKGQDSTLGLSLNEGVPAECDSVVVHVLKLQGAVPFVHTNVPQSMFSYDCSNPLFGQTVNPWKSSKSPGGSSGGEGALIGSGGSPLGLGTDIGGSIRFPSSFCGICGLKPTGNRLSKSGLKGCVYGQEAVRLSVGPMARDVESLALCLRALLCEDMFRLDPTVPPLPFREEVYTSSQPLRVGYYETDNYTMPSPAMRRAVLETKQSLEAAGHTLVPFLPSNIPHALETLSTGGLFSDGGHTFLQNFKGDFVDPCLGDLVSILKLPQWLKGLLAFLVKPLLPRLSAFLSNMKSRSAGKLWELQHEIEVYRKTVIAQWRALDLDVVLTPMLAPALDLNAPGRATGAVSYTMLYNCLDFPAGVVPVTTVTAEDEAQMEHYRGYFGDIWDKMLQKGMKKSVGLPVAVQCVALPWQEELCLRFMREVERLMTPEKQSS

[5] = test system: 229 assays for receptors, enzymes, transporters, ion channels, hormones, growth factors and inflammatory mediators; assay type: binding; details: 10 and 50 μM
[6] = biological target: T4, mouse liver fatty acid amide hydrolase (FAAH) (Mus musculus, UniProt O08914); assay: Ex vivo FAAH activity in mouse liver after oral administration; details: for ED50 [95% CI] Liver: 8 hr after oral administration
T4 sequence (O08914 1-579): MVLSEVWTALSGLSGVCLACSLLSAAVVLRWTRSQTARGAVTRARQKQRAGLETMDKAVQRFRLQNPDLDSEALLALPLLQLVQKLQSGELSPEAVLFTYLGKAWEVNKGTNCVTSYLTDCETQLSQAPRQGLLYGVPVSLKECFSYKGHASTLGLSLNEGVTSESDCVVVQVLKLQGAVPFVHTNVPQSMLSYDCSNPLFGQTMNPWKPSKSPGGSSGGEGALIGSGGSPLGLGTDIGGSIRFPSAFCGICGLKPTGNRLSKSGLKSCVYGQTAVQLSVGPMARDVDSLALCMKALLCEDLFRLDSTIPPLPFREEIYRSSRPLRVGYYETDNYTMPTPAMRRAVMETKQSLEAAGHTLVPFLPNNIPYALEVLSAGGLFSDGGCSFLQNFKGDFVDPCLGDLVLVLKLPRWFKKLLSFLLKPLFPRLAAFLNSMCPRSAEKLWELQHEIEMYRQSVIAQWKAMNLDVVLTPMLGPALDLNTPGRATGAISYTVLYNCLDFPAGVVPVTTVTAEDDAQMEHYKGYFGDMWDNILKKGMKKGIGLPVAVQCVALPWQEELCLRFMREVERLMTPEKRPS
How it was run: (§1)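 Liver and half-brain were collected into FAAH membrane buffer (3 mM MgCl2, 1 mM EDTA, 50 mM Tris HCl, pH 7.4) and stored at −20°C. Homogenates (15 μg protein brain, 5 μg liver) were pre-incubated 15 min at 37°C. AEA + 3H‑AEA + BSA was added for 10 min (brain) or 7 min (liver), then charcoal. Scintillation counting gave % remaining activity versus controls after blank subtraction.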

[7] = biological target: T5, mouse brain fatty acid amide hydrolase (FAAH) (Mus musculus, UniProt O08914); assay: Ex vivo FAAH activity in mouse brain after oral administration; details: for ED50 [95% CI] Brain: 8 hr after oral administration
T5 sequence (O08914 1-579): T4 sequence (O08914 1-579)
How it was run: as §1

| Compound | AEA ([1]; 0.01 mg·kg^−1 p.o.) | OEA ([1]; 0.01 mg·kg^−1 p.o.) | PEA ([1]; 0.01 mg·kg^−1 p.o.) | AEA ([1]; 0.03 mg·kg^−1 p.o.) | OEA ([1]; 0.03 mg·kg^−1 p.o.) | PEA ([1]; 0.03 mg·kg^−1 p.o.) | AEA ([1]; 0.1 mg·kg^−1 p.o.) | OEA ([1]; 0.1 mg·kg^−1 p.o.) | PEA ([1]; 0.1 mg·kg^−1 p.o.) | AEA ([1]; 0.3 mg·kg^−1 p.o.) | OEA ([1]; 0.3 mg·kg^−1 p.o.) | PEA ([1]; 0.3 mg·kg^−1 p.o.) | concentration that completely inhibited the band corresponding to the MW of FAAH [2] [µM] | k inact/K I [3] | detection in cell lysates (COS‐hFAAH cells) | stability in cellular media over time (COS‐hFAAH cells) | off‐target activity at the sites studied [5] | other results |
| --- | --- | --- | --- | --- | --- | --- | --- | --- | --- | --- | --- | --- | --- | --- | --- | --- | --- | --- |
| CN(C(=O)n1cnc(-c2ccc[n+]([O-])c2)c1)C1CCCCC1 [BIA 10‐2474, 3‐(1‐(cyclohexyl (methyl)carbamoyl)‐1H‐imidazol‐4‐yl)pyridine 1‐oxide] | 89.5 ± 9.3 % of control | 109.1 ± 8.6 % of control | 107.2 ± 8.8 % of control | 87.0 ± 10.3 % of control | 143.1 ± 30.6 % of control | 178.6 ± 62.7 % of control | 136.8 ± 16.4 % of control | 676.5 ± 89.8 % of control | 1027.6 ± 148.0 % of control | 172.1 ± 29.5 % of control | 804.0 ± 107.6 % of control | 1,223.3 ± 159.6 % of control | 100 | 1,243 M·s^−1 | undetectable | stable | no significant activity | fold less potent than PF‐04457845 in inhibiting human FAAH in situ [4]: 10 fold; IC50 ([4]; IC50 [95% CI], incubation 1 hr): 74.4 nM; IC50 ([4]; IC50 [95% CI], incubation 3 hr): 42.5 nM; IC50 ([4]; IC50 [95% CI], incubation 24 hr): 18 nM; IC50 ([4]; IC50 values over all incubation times, intact cells expressing human FAAH): 18 to 74 nM; ED50 [95% CI] Liver ([6]; 480 min): 6.2 μg·kg^−1 and 6.2 [4.8, 7.9] μg·kg^−1; inhibition at 0.1 mg/kg ([6]; po, read-out: inhibition of liver FAAH): > 96.5%; ED50 [95% CI] Brain ([7]; 480 min): 13.5 μg·kg^−1 and 13.5 [10.2, 17.7] μg·kg^−1; inhibition at 0.1 mg/kg ([7]; po, read-out: maximal inhibition of brain FAAH): 91.4% |
| O=C(Nc1cccnn1)N1CCC(=Cc2cccc(Oc3ccc(C(F)(F)F)cn3)c2)CC1 [PF‐04457845] | 220.2 ± 46.9 % of control | 837.5 ± 115.5 % of control | 984.3 ± 107.1 % of control | 257.6 ± 16.9 % of control | 886.1 ± 42.6 % of control | 1073.1 ± 85.1 % of control | 268.7 ± 10.8 % of control | 933.4 ± 17.5 % of control | 1080.9 ± 62.0 % of control | 309.4 ± 16.6 % of control | 961.4 ± 48.2 % of control | 1,141.9 ± 56.3 % of control | 0.1 | 167,333 M·s^−1 | detected | not stable | active at a number of sites; also recorded: significant activity at several receptors, transporters and ion channels | AEA ([1]; 0.003 mg·kg^−1 p.o.): 88.5 ± 7.5 % of control; OEA ([1]; 0.003 mg·kg^−1 p.o.): 97.1 ± 8.0 % of control; PEA ([1]; 0.003 mg·kg^−1 p.o.): 100.6 ± 16.4 % of control; IC50 ([4]; read-out: IC50 [95% CI], incubation 1 hr): 4.3 nM; IC50 ([4]; read-out: IC50 [95% CI], incubation 3 hr): 3.4 nM; liver FAAH activity, % of control levels ([6]; 0.1 mg·kg^−1 p.o., 48 hr): 72.3%; inhibition of hepatic FAAH, mean values ([6]; 0.1 mg·kg^−1 p.o., over 24 hr): above 88.7%; ED50 [95% CI] Liver [6]: 2.0 [1.8, 2.2] μg·kg^−1; brain FAAH activity, % of control levels ([7]; 0.1 mg·kg^−1 p.o., 48 hr): 43.8%; inhibition of cerebral FAAH, mean values ([7]; 0.1 mg·kg^−1 p.o., over 24 hr): above 88.7%; ED50 [95% CI] Brain [7]: 4.3 [1.8, 9.9] μg·kg^−1 |
